For orientation: IC50 means the concentration needed to halve the response being measured. A word on the half-life: it is the time in which the quantity being followed falls by half. Higher therefore signals slow decline.

Active and inactive are the calls of the source. The calls are words filed in the database; no cut-off is given here.

The record followed here is ChEMBL document CHEMBL2331340, “Novel antitumor indolizino[6,7-b]indoles with multiple modes of action: DNA cross-linking and topoisomerase I and II inhibition” (J Med Chem, 2013).

Data set [1] can be described thus: Cell cycle arrest in human CL141T cells assessed as accumulation at G1 phase at 1 x IC50 to 2 x IC50 after 24 hrs by propidium iodide staining-based FACS flow cytometric analysis. It counts as functional. The essentials: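 CL141T cells treated at 0.5-, 1- and 2-fold IC50 for 24, 48 and 72 h. Cells fixed in ice-cold 70% EtOH, then stained with 4 μg/mL propidium iodide in PBS with 1% Triton X-100 and 0.1 mg/mL RNase A. Phase distribution from flow cytometry DNA histograms; sub-G1 fraction scored as well.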
(In general: Flow cytometry measures light scatter and fluorescence of single cells or particles in a stream.)

Data set [2] concerns the target T1, DNA topoisomerase 1 (Homo sapiens) (UniProt P11387).
T1 sequence (whole entry): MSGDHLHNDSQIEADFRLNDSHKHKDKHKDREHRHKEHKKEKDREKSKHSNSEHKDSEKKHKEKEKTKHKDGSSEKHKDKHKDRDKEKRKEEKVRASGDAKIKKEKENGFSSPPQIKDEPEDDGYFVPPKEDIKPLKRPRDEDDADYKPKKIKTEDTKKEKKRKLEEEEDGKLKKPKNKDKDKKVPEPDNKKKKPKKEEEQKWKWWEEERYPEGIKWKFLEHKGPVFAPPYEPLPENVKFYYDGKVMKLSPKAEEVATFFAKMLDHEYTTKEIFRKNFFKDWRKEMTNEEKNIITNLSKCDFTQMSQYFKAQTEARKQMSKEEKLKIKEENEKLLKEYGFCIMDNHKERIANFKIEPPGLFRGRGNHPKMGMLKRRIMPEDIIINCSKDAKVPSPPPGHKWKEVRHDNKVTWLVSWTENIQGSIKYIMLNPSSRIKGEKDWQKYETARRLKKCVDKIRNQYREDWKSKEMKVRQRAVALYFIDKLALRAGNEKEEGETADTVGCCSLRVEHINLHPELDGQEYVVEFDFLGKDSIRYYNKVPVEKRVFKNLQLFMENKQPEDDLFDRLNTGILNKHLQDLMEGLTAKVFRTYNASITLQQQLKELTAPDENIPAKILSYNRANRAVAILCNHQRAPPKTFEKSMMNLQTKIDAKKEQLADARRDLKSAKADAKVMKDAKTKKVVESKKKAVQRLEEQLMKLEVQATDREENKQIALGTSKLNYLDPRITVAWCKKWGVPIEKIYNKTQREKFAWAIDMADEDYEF
Description: Inhibition of DNA topoisomerase 1 (unknown origin)-mediated relaxation of supercoiled pHOT DNA at 25 to 200 uM after 30 to 45 mins by agarose gel electrophoresis. The essentials: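 Supercoiled pHOT DNA (200 ng) and compound in 10 mM Tris-HCl pH 7.9 with 1 mM EDTA at 37 °C. Reaction started with 1 unit topo I, run 30−45 min, stopped with 10% SDS. Products separated on 1% agarose at 50 V for 90 min and stained with ethidium bromide.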

Data set [3] can be described thus: Cytotoxicity against human KB-VIN10 cells after 72 hrs by Alamar blue assay. As to conditions: KB-VIN10, 72 h. Background: Resazurin is reduced to fluorescent resorufin, in cell work by metabolically active cells.
Data set [4] can be described thus: Resistance factor, ratio of IC50 for human KB-VIN10 cells to IC50 for human KB cells. It counts as functional.
Data set [5] in a line: Half life in rat plasma at 1 to 10 ug/mL after 1 to 4 hrs by HPLC analysis. It counts as ADME, cell-free. The essentials:
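Rat plasma spiked at 1 and 10 μg/mL and held 1, 2, 3 and 4 h at room temperature. Protein precipitated with acetonitrile containing 10 μg/mL propyl paraben internal standard, centrifuged, filtered. Analysed by reversed-phase C18 HPLC in acetonitrile/10 mM NaH2PO4 pH 4.5 (32:68). Stability given as mean relative error, at least three replicates per concentration.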

The subject of data set [6] is HT-29. Description: Antitumor activity against human HT-29 cells xenografted in nude mouse assessed as tumor growth inhibition at 25 mg/kg, iv qd administered 4 days measured on day 20. Set-up: dose 25 mg/kg. It counts as functional, organism-based.
Data set [7] relates to Mus musculus. Description: Toxicity in nude mouse xenografted with human HT-29 cells assessed as body weight loss at 25 mg/kg, iv qd administered 4 days measured for 20 days. It counts as organism-based. To be noted: in vivo, 480 h. Also on record: dose 25 mg/kg, route intravenous. (In general: Xenograft models place foreign cells or tissue in a host animal.)
Data set [8] has as its system NCI-H460. Description: Induction of apoptosis in human H460 cells assessed as increase in apoptotic cells at IC50 after 24 hrs by annexin V-FITC/propidium iodide staining-based FACS flow cytometric analysis (reference value: 4.1%). Format: functional.

For `Cc1c(CO)c(CO)c2n1Cc1c(c3ccccc3n1C)C2`, the result in data set [1] was Active. Moreover, in data set [2], the inhibition result was “Active”. The molecule also returned an IC50 in data set [3] of 1310 nM. The “Ratio IC50” value in data set [4] amounted to 0.52. For the same molecule, in data set [5], the half-life was 12.4 h. For the same molecule, the TGI result in data set [6] is “Active”. The Activity entry was “Toxic” in data set [7] and 15.09% in data set [8].
